Measurements gathered from unrelated publications.
Protocols differ between the studies behind these lines.
Target: Death-associated protein kinase 1 (DAPK1, Homo sapiens, UniProt P53355)

CN(c1nccc(-c2cnn3ncccc23)n1)C1CC1 — remaining binding (binding; 1 µM): 100%
Cn1nc(C(=O)NCc2ccc(C(=O)O)cc2)cc1-c1ccc2[nH]ccc2c1 — remaining binding (cell-free assay, competition with immobilised ligand; 0.1 µM): 97%
C[C@H]1CCN(c2nccc(-c3cnn4ncccc34)n2)C1 — remaining binding (binding; 1 µM): 71%
Nc1c(C(=O)NCc2ccc(C(=O)NCCCC3CCCCC3)cc2)cnn1-c1ccccc1 — remaining binding (cell-free assay, competition with immobilised ligand; 0.1 µM): 92%
O=C(c1ccc(Nc2nccc(-c3cc4ccccc4s3)n2)cc1)N1CCC(N2CCCC2)CC1 — remaining binding (binding, competition with immobilised ligand; 1 µM): 13%
CCCOc1ccc([C@H]2[C@H](C(=O)O)[C@@H](c3ccc4c(c3)OCO4)CN2CC(=O)Nc2c(CC)cccc2CC)cc1 — remaining binding (cell-free assay, competition with immobilised ligand; 1 µM): 90%
FC(F)(F)Oc1cccc(-c2cnc3ccc(-c4ccncc4)nn23)c1 — remaining binding (cell-free assay, competition with immobilised ligand; 5 µM): 89%
N[C@@H]1CCN(c2nccc(-c3cnn4ncccc34)n2)C1 — remaining binding (binding; 1 µM): 97%
Nc1ncc2c(n1)-c1c([nH]c3ccc(C#CC4CC4)cc13)CCCC2 — remaining binding (binding, competition with immobilised ligand; 1 µM): 87%
c1cnn2ncc(-c3ccnc(N4CCC45COC5)n3)c2c1 — remaining binding (binding; 1 µM): 79%
C=CC(=O)N1CCC(C(=O)NCC(=O)N2CCN(c3nc(-c4cnc(N)nc4C(F)F)nc(N4CCOCC4)n3)CC2)CC1 — remaining binding (binding, competition with immobilised ligand; 1 µM): 96%
c1cncc(-c2cccc(Nc3nccc(NC4CCCCC4)n3)c2)c1 — remaining binding (binding, competition with immobilised ligand; 10 µM): 90%
c1ccc(N2CCN(Cc3nc4ccccc4[nH]3)CC2)nc1 — remaining binding (binding, competition with immobilised ligand; 1 µM): 100%
O=C(Nc1c[nH]nc1C(=O)NC1CCNCC1)c1cc(F)cc(F)c1 — remaining binding (binding, competition with immobilised ligand; 1 µM): 100%
O=C(NCCCN1CCOCC1)c1ccc(Nc2ncc(Cl)c(-c3ccc(Cl)s3)n2)cc1 — remaining binding (binding, competition with immobilised ligand; 1 µM): 22%
CN(C)c1ncc(F)c(-c2cnn3ncccc23)n1 — remaining binding (binding; 1 µM): 100%
CC(=O)N1CCC(c2ccc(C(=O)NC3=NCCN3)cc2C(F)(F)F)CC1 — remaining binding (cell-free assay, competition with immobilised ligand; 1 µM): 100%
Cc1cnc(Nc2ccc(C(=O)N3CCC(N4CCCC4)CC3)cc2)nc1-c1cc2ccccc2s1 — remaining binding (binding, competition with immobilised ligand; 1 µM): 16%
CCN1CCN(Cc2ccc(C(=O)Nc3ccc(C)c(Oc4ccc5c(c4)CC(=O)N5)c3)cc2C(F)(F)F)CC1 — remaining binding (binding, competition with immobilised ligand; 1 µM): 100%
CS(=O)(=O)c1cc(C2(NC(=O)c3cncc4c3cnn4-c3ccc(F)cc3)CC2)ccn1 — remaining binding (cell-free assay, competition with immobilised ligand; 1 µM): 83%
CNC(=O)[C@@H]1CC[C@@H](n2c(-c3ccc4cnccc4c3)nc3ccc(C(=O)NCc4cccc(C(N)=O)c4)cc32)C1 — remaining binding (binding, competition with immobilised ligand; 1 µM): 100%
